Reference: ChEMBL document CHEMBL4033643, “Synthesis and in vitro antitumour activity of crassalactone D, its stereoisomers and novel cinnamic ester derivatives” (Eur J Med Chem, 2017)
Active and inactive are the calls of the source. No cut-off for these calls is given here.

How the values were obtained:
MRC5 = test: Cytotoxicity against human MRC5 cells assessed as reduction in cell viability after 72 hrs by MTT assay; assay type: cell-based; details: MRC5, 72 h
HeLa = test: Cytotoxicity against human HeLa cells assessed as reduction in cell viability after 72 hrs by MTT assay; assay type: functional, cell-based
MDA-MB-231 = test: Cytotoxicity against human MDA-MB-231 cells assessed as reduction in cell viability after 72 hrs by MTT assay; assay type: functional, cell-based; details: MDA-MB-231, 72 h
MCF7 = test: Cytotoxicity against human MCF7 cells assessed as reduction in cell viability after 72 hrs by MTT assay; assay type: functional, cell-based; details: MCF7, 72 h
Raji = test: Cytotoxicity against human Raji cells assessed as reduction in cell viability after 72 hrs by MTT assay; assay type: functional, cell-based
Jurkat = test: Cytotoxicity against human Jurkat cells assessed as reduction in cell viability after 72 hrs by MTT assay; assay type: functional, cell-based
HL-60 = test: Cytotoxicity against human HL60 cells assessed as reduction in cell viability after 72 hrs by MTT assay; assay type: functional, cell-based; details: HL-60, 72 h
K562 [1] = test: Cytotoxicity against human K562 cells assessed as reduction in cell viability after 72 hrs by MTT assay; assay type: functional, cell-based; details: K562, 72 h
A549 = test: Cytotoxicity against human A549 cells assessed as reduction in cell viability after 72 hrs by MTT assay; assay type: functional, cell-based; details: A549, 72 h
K562 [2] = test: Cell cycle arrest in human K562 cells assessed as accumulation at sub G1 phase at IC50 after 72 hrs by propidium iodide staining based flow cytometry (reference value: 1.48%); assay type: functional
K562 [3] = test: Cell cycle arrest in human K562 cells assessed as accumulation at G0/G1 phase at IC50 after 72 hrs by propidium iodide staining based flow cytometry (reference value: 38.48%); assay type: functional
K562 [4] = test: Cell cycle arrest in human K562 cells assessed as accumulation at S phase at IC50 after 72 hrs by propidium iodide staining based flow cytometry (reference value: 41.03%); assay type: functional
K562 [5] = test: Cell cycle arrest in human K562 cells assessed as accumulation at G2/M phase at IC50 after 72 hrs by propidium iodide staining based flow cytometry (reference value: 19.01%); assay type: functional
K562 [6] = test: Induction of apoptosis in human K562 cells assessed as specific apoptosis by Annexin V-FITC/propidium iodide staining based flow cytometry; assay type: functional; parameters: concentration or dose not given beside the values
K562 [7] = test: Induction of apoptosis in human K562 cells assessed as specific necrosis by Annexin V-FITC/propidium iodide staining based flow cytometry; assay type: functional; parameters: concentration or dose not given beside the values
K562 [8] = test: Induction of apoptosis in human K562 cells assessed as decrease in Bcl-2 expression level by Western blot analysis; assay type: functional, cell-based
Procedure, shortened: (§1)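 Western blot of treated K562 cells for Bcl-2, Bax, activated caspase 3 and cleaved PARP (85 kDa fragment). Blots developed by ECL, with band expression quantified by densitometry against an untreated control sample.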

K562 [9] = test: Induction of apoptosis in human K562 cells assessed as increase in Bax expression level by Western blot analysis; assay type: functional, cell-based; procedure, shortened: as §1
K562 [10] = test: Induction of apoptosis in human K562 cells assessed as increase in caspase 3 expression level by Western blot analysis; assay type: functional, cell-based; procedure, shortened: as §1
K562 [11] = test: Induction of apoptosis in human K562 cells assessed as increase in cleaved PARP expression level by Western blot analysis; assay type: functional, cell-based; procedure, shortened: as §1
K562 [12] = test: Cell cycle arrest in human K562 cells assessed as total cell levels at G0/G1 phase at IC50 after 72 hrs by propidium iodide staining based flow cytometry (reference value: 39.97%); assay type: functional
K562 [13] = test: Cell cycle arrest in human K562 cells assessed as total cell levels at S phase at IC50 after 72 hrs by propidium iodide staining based flow cytometry (reference value: 36.49%); assay type: functional
K562 [14] = test: Cell cycle arrest in human K562 cells assessed as total cell levels at G2/M phase at IC50 after 72 hrs by propidium iodide staining based flow cytometry (reference value: 14.31%); assay type: functional
K562 [15] = test: Cell cycle arrest in human K562 cells assessed as total cell levels at M4 phase at IC50 after 72 hrs by propidium iodide staining based flow cytometry (reference value: 0.50%); assay type: functional
K562 [16] = test: Induction of apoptosis in human K562 cells assessed as gated necrotic cells by Annexin V-FITC/propidium iodide staining based flow cytometry (reference value: 0.24%); assay type: functional
K562 [17] = test: Induction of apoptosis in human K562 cells assessed as gated late apoptotic cells by Annexin V-FITC/propidium iodide staining based flow cytometry (reference value: 0.88%); assay type: functional
K562 [18] = test: Induction of apoptosis in human K562 cells assessed as gated viable cells by Annexin V-FITC/propidium iodide staining based flow cytometry (reference value: 95.78%); assay type: functional
K562 [19] = test: Induction of apoptosis in human K562 cells assessed as gated early apoptotic cells by Annexin V-FITC/propidium iodide staining based flow cytometry (reference value: 3.18%); assay type: functional
K562 [20] = test: Induction of apoptosis in human K562 cells assessed as total necrotic cells by Annexin V-FITC/propidium iodide staining based flow cytometry (reference value: 0.23%); assay type: functional
K562 [21] = test: Induction of apoptosis in human K562 cells assessed as total late apoptotic cells by Annexin V-FITC/propidium iodide staining based flow cytometry (reference value: 0.77%); assay type: functional
K562 [22] = test: Induction of apoptosis in human K562 cells assessed as total viable cells by Annexin V-FITC/propidium iodide staining based flow cytometry (reference value: 92.45%); assay type: functional
K562 [23] = test: Induction of apoptosis in human K562 cells assessed as total early apoptotic cells by Annexin V-FITC/propidium iodide staining based flow cytometry (reference value: 3.07%); assay type: functional

Row | Compound | IC50 (MRC5) [µM] | IC50 (HeLa) [µM] | IC50 (MDA-MB-231) [nM] | IC50 (MCF7) [µM] | IC50 (Raji) [nM] | IC50 (Jurkat) [nM] | IC50 (HL-60) [µM] | IC50 (K562 [1]) [nM] | IC50 (A549) [nM] | Activity (K562 [2]) [%] | Activity (K562 [3]) [%] | Activity (K562 [4]) [%] | Activity (K562 [5]) [%] | Activity (K562 [6]) [%] | Activity (K562 [7]) [%] | Activity (K562 [8]) | Activity (K562 [9]) | Activity (K562 [10]) | Activity (K562 [11]) | Activity (K562 [12]) [%] | also measured
1 | O=C1C=C[C@@]2(C[C@H](OC(=O)/C=C/c3ccccc3)[C@H](c3ccccc3)O2)O1 | > 100 | 58.5 | 3640 | 11.4 | 2280 | 1020 | 9.65 | 4650 | 250 | 12.49 | 27.11 | 42.16 | 18.24 | 6.76 | 28.29 | Active | inactive | Active | Active | 18.23 | Activity (K562 [13]): 27.97%; Activity (K562 [14]): 12.13%; Activity (K562 [15]): 8.27%; Activity (K562 [16]): 8.36%; Activity (K562 [17]): 10.47%; Activity (K562 [18]): 31.14%; Activity (K562 [19]): 50.03%; Activity (K562 [20]): 6.66%; Activity (K562 [21]): 8.34%; Activity (K562 [22]): 24.8%; Activity (K562 [23]): 39.85%
2 | COc1ccc(/C=C/C(=O)O[C@H]2C[C@@]3(C=CC(=O)O3)O[C@H]2c2ccccc2)cc1 | > 100 | 9.94 | 2690 | 3.25 | 3050 | 2540 | 2.25 | 1020 | 450 | 3.23 | 47.26 | 29.4 | 20.11 | 2.36 | 1.6 | Active | inactive | Active | Active | 42.31 | Activity (K562 [13]): 26.32%; Activity (K562 [14]): 18.76%; Activity (K562 [15]): 2.89%; Activity (K562 [16]): 2.44%; Activity (K562 [17]): 0.29%; Activity (K562 [18]): 95.84%; Activity (K562 [19]): 1.42%; Activity (K562 [20]): 2.34%; Activity (K562 [21]): 0.28%; Activity (K562 [22]): 91.77%; Activity (K562 [23]): 1.36%
3 | O=C1C=C[C@@]2(C[C@H](OC(=O)/C=C/c3ccc([N+](=O)[O-])cc3)[C@H](c3ccccc3)O2)O1 | > 100 | 24.8 | 1250 | 4.31 | 1640 | 4030 | 4.36 | 2220 | 850 | 40.08 | 30.15 | 22.7 | 7.07 | 70.03 | 1.76 | Active | inactive | Active | Active | 24.92 | Activity (K562 [13]): 18.76%; Activity (K562 [14]): 6.42%; Activity (K562 [15]): 33.19%; Activity (K562 [16]): 2.29%; Activity (K562 [17]): 1.62%; Activity (K562 [18]): 26.49%; Activity (K562 [19]): 69.6%; Activity (K562 [20]): 1.03%; Activity (K562 [21]): 0.73%; Activity (K562 [22]): 11.93%; Activity (K562 [23]): 31.35%
